What was measured:
[1] = Diuretic activity at 40 mg/kg (screening dose-84 umol/kg) in male […] in a one stage experiment; T/C = urine vol of treated rats / urine vol of control rats; type: functional
Procedure, shortened: (§1)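 40 mg/kg given by gavage in 25 mL/kg 0.9% saline with 0.5% (carboxymethyl)cellulose. Four rats per agent, two per metabolism cage; 20 controls; 5 h urine. T/C = treated/control urine volume. Stage-1 T/C of 1.66 or more leads to stage 2; product T/C1·T/C2 of 3.34 or more counts as active.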

[2] = Diuretic activity at 40 mg/kg (screening dose-90.1 umol/kg) in […] in a one stage experiment; T/C = urine vol of treated rats / urine vol of control rats; type: functional; procedure, shortened: as §1
[3] = Diuretic activity at 40 mg/kg (screening dose-84.7 umol/kg) in […] in a one stage experiment; T/C = urine vol of treated rats / urine vol of control rats; type: functional; procedure, shortened: as §1
Rattus norvegicus [4] = assay: Mean excretion of chloride in conscious rats at a dose of 3.0 mg/kg given orally; type: ADME, organism-based; design: dose 3 mg/kg, route oral; conditions: in vivo, po
Procedure, shortened: (§2)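 Secondary dose-response in male Sprague-Dawley rats (~160 g), fasted and hydrated as in the primary screen. Oral gavage at 0.3-100 mg/kg in 25 mL/kg saline/0.5% CMC, three cages of two rats per dose. Urine collected 5 h; Na, K, Cl, HCO3 measured. Values are mean excretion (mequiv), compared with controls at P < 0.05.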

Rattus norvegicus [5] = species: Rattus norvegicus; assay: […]; type: ADME, organism-based, Urine; design: dose 30 mg/kg, route oral; conditions: in vivo, po, 30 mg/kg
Procedure, shortened: (§3)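 Male Sprague-Dawley rats, about 160 g, fasted 24 h and water withheld 1 1/2 h beforehand; food and water withheld during the test. Dosing by gavage with 25 mL/kg 0.9% saline containing 0.5% (carboxymethyl)cellulose, agent dissolved or suspended. Three cages of two rats each per dose, held in metabolism cages. Urine collected over 5 h. Volume given in mL, Na+ in mequiv. Significance versus control at P < 0.05.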

Rattus norvegicus [6] = assay: Mean excretion of sodium in conscious rats at a dose of 0.3 mg/kg given orally; type: ADME, organism-based; design: dose 0.3 mg/kg, route oral; conditions: in vivo, po; procedure, shortened: as §3
Rattus norvegicus [7] = species: Rattus norvegicus; assay: […]; type: ADME, organism-based, Urine; design: dose 3 mg/kg, route oral; conditions: in vivo, po, 3 mg/kg; procedure, shortened: as §3
Rattus norvegicus [8] = assay: Mean excretion of chloride in conscious rats at a dose of 10 mg/kg given orally; type: ADME, organism-based; design: dose 10 mg/kg, route oral; conditions: in vivo, po; procedure, shortened: as §2
Rattus norvegicus [9] = assay: Mean excretion of […] in conscious rats at a dose of 1.0 mg/kg given orally; type: ADME, organism-based; design: dose 1 mg/kg, route oral; conditions: in vivo, po; procedure, shortened: as §3
Rattus norvegicus [10] = assay: Mean excretion of sodium in conscious rats at a dose of 3.0 mg/kg given orally; type: ADME, organism-based; design: dose 3 mg/kg, route oral; conditions: in vivo, po; procedure, shortened: as §3
Rattus norvegicus [11] = assay: Mean excretion of chloride in conscious rats at a dose of 1.0 mg/kg given orally; type: ADME, organism-based; design: dose 1 mg/kg, route oral; conditions: in vivo, po; procedure, shortened: as §2
Rattus norvegicus [12] = species: Rattus norvegicus; assay: […]; type: ADME, organism-based, Urine; design: dose 100 mg/kg, route oral; conditions: in vivo, po, 100 mg/kg; procedure, shortened: as §3
Rattus norvegicus [13] = species: Rattus norvegicus; assay: […]; type: ADME, organism-based, Urine; design: dose 10 mg/kg, route oral; conditions: in vivo, po, 10 mg/kg; procedure, shortened: as §3
Rattus norvegicus [14] = assay: Mean excretion of chloride in conscious rats at a dose of 100 mg/kg given orally; type: ADME, organism-based; design: dose 100 mg/kg, route oral; conditions: in vivo, po; procedure, shortened: as §2
Rattus norvegicus [15] = assay: Mean excretion of sodium in conscious rats at a dose of 30 mg/kg given orally; type: ADME, organism-based; design: dose 30 mg/kg, route oral; conditions: in vivo, po; procedure, shortened: as §3
Rattus norvegicus [16] = assay: (§4) Mean excretion of Cl- in conscious rats at a dose of 0.3 mg/kg given orally; type: ADME, organism-based, Urine; design: dose 0.3 mg/kg, route oral; conditions: in vivo, po
Procedure, shortened: (§5)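 Dose-response test in male Sprague-Dawley rats of about 160 g, fasted 24 h, with water withheld 1½ h before and during the test. Each rat got a single gavage of 25 mL/kg 0.9% saline with 0.5% carboxymethylcellulose carrying the agent (0.3–100 mg/kg range). Rats were housed two per metabolism cage, and urine was collected for 5 h. Mean urine volume (mL) was compared with controls (P < 0.05).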

Rattus norvegicus [17] = species: Rattus norvegicus; assay: […]; type: ADME, organism-based, Urine; design: dose 1 mg/kg, route oral; conditions: in vivo, po, 1 mg/kg; procedure, shortened: as §5
Rattus norvegicus [18] = assay: Mean excretion of potassium in conscious rats at a dose of 1.0 mg/kg given orally; type: ADME, organism-based; design: dose 1 mg/kg, route oral; conditions: in vivo, po; procedure, shortened: as §2
Rattus norvegicus [19] = assay: Mean excretion of chloride in conscious rats at a dose of 30 mg/kg given orally; type: ADME, organism-based; design: dose 30 mg/kg, route oral; conditions: in vivo, po; procedure, shortened: as §2
Rattus norvegicus [20] = species: Rattus norvegicus; assay: […]; type: ADME, organism-based, Urine; design: dose 0.3 mg/kg, route oral; conditions: in vivo, po, 0.3 mg/kg; procedure, shortened: as §5
Rattus norvegicus [21] = assay: Mean excretion of sodium in conscious rats at a dose of 100 mg/kg given orally; type: ADME, organism-based; design: dose 100 mg/kg, route oral; conditions: in vivo, po; procedure, shortened: as §3
Rattus norvegicus [22] = assay: Mean excretion of potassium in conscious rats at a dose of 3.0 mg/kg given orally; type: ADME, organism-based; design: dose 3 mg/kg, route oral; conditions: in vivo, po; procedure, shortened: as §2
Rattus norvegicus [23] = assay: Mean excretion of potassium in conscious rats at a dose of 0.3 mg/kg given orally; type: ADME, organism-based; design: dose 0.3 mg/kg, route oral; conditions: in vivo, po; procedure, shortened: as §2
Rattus norvegicus [24] = assay: Mean excretion of potassium in conscious rats at a dose of 30 mg/kg given orally; type: ADME, organism-based; design: dose 30 mg/kg, route oral; conditions: in vivo, po; procedure, shortened: as §2
Rattus norvegicus [25] = assay: Mean excretion of potassium in conscious rats at a dose of 10 mg/kg given orally; type: ADME, organism-based; design: dose 10 mg/kg, route oral; conditions: in vivo, po; procedure, shortened: as §2
Rattus norvegicus [26] = assay: Mean excretion of sodium in conscious rats at a dose of 10 mg/kg given orally; type: ADME, organism-based; design: dose 10 mg/kg, route oral; conditions: in vivo, po; procedure, shortened: as §3
Rattus norvegicus [27] = assay: Mean excretion of potassium in conscious rats at a dose of 100 mg/kg given orally; type: ADME, organism-based; design: dose 100 mg/kg, route oral; conditions: in vivo, po; procedure, shortened: as §2
[28] = Mean excretion of Cl- in conscious rats at a dose of 1.0 mg/kg given orally; type: functional, Urine; conditions: route oral; procedure, shortened: as §5
[29] = as §4; type: functional, Urine; conditions: route oral; procedure, shortened: as §5

SMILES | Mean urine volume (Rattus norvegicus [5]) | Mean excretion of Na+ (Rattus norvegicus [6]) | Mean urine volume (Rattus norvegicus [7]) | Mean excretion of Na+ (Rattus norvegicus [9]) | Mean excretion of Na+ (Rattus norvegicus [10]) | Mean urine volume (Rattus norvegicus [12]) | Mean urine volume (Rattus norvegicus [13]) | Mean excretion of Na+ (Rattus norvegicus [15]) | Mean excretion of K+ (Rattus norvegicus [18]) | Mean excretion of Na+ (Rattus norvegicus [21]) | Mean excretion of K+ (Rattus norvegicus [22]) | Mean excretion of K+ (Rattus norvegicus [23]) | Mean excretion of K+ (Rattus norvegicus [24]) | Mean excretion of K+ (Rattus norvegicus [25]) | Mean excretion of Na+ (Rattus norvegicus [26]) | Mean excretion of K+ (Rattus norvegicus [27]) | also measured
CN(C)CC(c1ccccc1)c1nnc2n1-c1ccc(Cl)cc1C(c1ccc(Cl)cc1)=NC2 (stereo not given) |  |  |  |  |  |  |  |  |  |  |  |  |  |  |  |  | T/C 1 [1]: 1.49
Clc1ccc2c(c1)C(c1ccccc1)=NCc1nnc(C(CN3CCCC3)c3ccccc3)n1-2 (stereo not given) |  |  |  |  |  |  |  |  |  |  |  |  |  |  |  |  | T/C 1 [2]: 1.33
COc1cccc(C2=NCc3nnc(C(CN(C)C)c4ccccc4)n3-c3ccc(Cl)cc32)c1 (stereo not given) |  |  |  |  |  |  |  |  |  |  |  |  |  |  |  |  | T/C 1 [3]: 1.34
CN(C)CC(c1ccccc1)c1nnc2n1-c1ccccc1C(c1ccccc1)=NC2.Cl (stereo not given) |  |  |  |  |  |  |  |  |  |  |  |  |  |  |  |  | T/C 1 [2]: 1.48
Nc1nc(N)c2nc(-c3ccccc3)c(N)nc2n1 | 9.28 mL | 0.4 m equiv | 4.32 mL | 0.6 m equiv | 0.83 m equiv | 7.01 mL | 6.45 mL | 1.41 m equiv | 0.1 m equiv | 0.88 m equiv | 0.1 m equiv | 0.12 m equiv | 0.04 m equiv | 0.08 m equiv | 1 m equiv | 0.06 m equiv | Mean excretion of Cl- (Rattus norvegicus [4]): 0.74 m equiv; Mean excretion of Cl- (Rattus norvegicus [8]): 0.81 m equiv; Mean excretion of Cl- (Rattus norvegicus [11]): 0.68 m equiv; Mean excretion of Cl- (Rattus norvegicus [14]): 0.7 m equiv; Mean excretion of Cl- (Rattus norvegicus [16]): 0.47 m equiv; Mean urine volume (Rattus norvegicus [17]): 3.5 mL; Mean excretion of Cl- (Rattus norvegicus [19]): 1.15 m equiv; Mean urine volume (Rattus norvegicus [20]): 2.22 mL
NS(=O)(=O)c1cc(C(=O)O)c(NCc2ccco2)cc1Cl [FUROSEMIDE] | 18.3 mL | 0.82 m equiv | 5.23 mL | 0.83 m equiv | 0.86 m equiv | 27.8 mL | 8.48 mL | 2.37 m equiv | 0.21 m equiv | 3.52 m equiv | 0.27 m equiv | 0.22 m equiv | 0.46 m equiv | 0.34 m equiv | 1.13 m equiv | 0.67 m equiv | Mean urine volume [28]: 4.7 mL; Mean urine volume [29]: 4.45 mL
NS(=O)(=O)c1cc2c(cc1Cl)NCNS2(=O)=O [HYDROCHLOROTHIAZIDE] | 10.03 mL | 1.32 m equiv | 8.48 mL | 1.59 m equiv | 1.66 m equiv | 10.61 mL | 9.24 mL | 1.86 m equiv | 0.32 m equiv | 1.9 m equiv | 0.34 m equiv | 0.26 m equiv | 0.3 m equiv | 0.31 m equiv | 1.86 m equiv | 0.36 m equiv | Mean excretion of Cl- (Rattus norvegicus [4]): 1.78 m equiv; Mean excretion of Cl- (Rattus norvegicus [8]): 1.91 m equiv; Mean excretion of Cl- (Rattus norvegicus [11]): 1.77 m equiv; Mean excretion of Cl- (Rattus norvegicus [14]): 2.09 m equiv; Mean excretion of Cl- (Rattus norvegicus [16]): 1.42 m equiv; Mean urine volume [28]: 8.87 mL; Mean urine volume [29]: 7.18 mL; Mean excretion of Cl- (Rattus norvegicus [19]): 2.03 m equiv
